# CCR6 antagonist = antagonists of human CCR6 receptor; 340,000 compounds, 0.49% hits; AID 493098; inhibition, % at 20 µM; CHO-K1 CCR6 PathHunter beta-arrestin, luminescence, CCL20-stimulated; P51684;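 active means compounds whose inhibition of the agonist-driven luminescence signal at 20 µM reaches about 50%, limit read from the data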;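 further: cells stimulated with CCL20 at 14 nM final; plate controls were DMSO with CCL20 for no effect and DMSO without agonist for full effect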
# EBI2 block = blocks human EBI2 receptor beta-arrestin signaling; EBI2 beta-arrestin recruitment, luminescence, 7a,25-OHC stimulated; P32249; inhibition, % at 5 µM; AID 651636; 360,000 compounds, 0.81% hits; in the data active means inhibition above about 38%;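 further: enzyme fragment complementation signal reports receptor beta-arrestin coupling in cells; 0% = agonist plus DMSO wells and 100% = wells without agonist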
# HTR2A ag = activates the mouse 5-HT2A serotonin receptor; CHO-K1 mHTR2A beta-arrestin complementation, luminescence; percent of 30 µM serotonin response; AID 624169; activation, % at 7.6 µM; 360,000 compounds, 0.66% hits; P35363;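 active means activation above a run cutoff, the mean activation of all tested compounds plus 3 SD, cut at about 14% in these data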;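 further: 0% = plate median of compound wells and 100% = 30 µM serotonin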
# APJ agonist = agonists of human APJ apelin receptor | P35414 | CHO-K1 APJ PathHunter beta-arrestin, luminescence; 0% DMSO wells, 100% apelin | activation, % at 20 µM | 330,000 compounds, 0.11% hits;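 active means activation more than six SD over the plate average, tested at 20 µM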;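 further: 0% = DMSO alone and 100% = apelin-13 at 10 nM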
# Target sequence (P35414 whole entry, looked up): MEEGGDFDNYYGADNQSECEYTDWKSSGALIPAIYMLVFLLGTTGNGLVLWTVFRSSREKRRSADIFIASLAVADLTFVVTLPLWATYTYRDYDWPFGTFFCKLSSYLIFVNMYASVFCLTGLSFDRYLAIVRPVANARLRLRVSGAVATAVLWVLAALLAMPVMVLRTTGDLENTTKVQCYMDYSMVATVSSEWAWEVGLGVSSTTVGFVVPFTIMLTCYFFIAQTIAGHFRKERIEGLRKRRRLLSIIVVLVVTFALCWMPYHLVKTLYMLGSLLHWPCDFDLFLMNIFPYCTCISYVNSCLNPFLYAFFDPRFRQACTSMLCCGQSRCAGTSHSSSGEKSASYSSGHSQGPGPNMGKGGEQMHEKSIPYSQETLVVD
#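 Assay system: CHO-K1 APJ beta-arrestin complementation cell line / Compound: single test compound dose, 20 µM final, 1% DMSO / Times: overnight seeding, 90 min compound at 25 °C, 1 h detection / Technique: beta-gal luminescence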
# APJ antagonist = APJ receptor antagonism | P35414 | CHO-K1 APJ beta-arrestin complementation, luminescence | inhibition, % at 20 µM | 330,000 compounds, 0.32% hits | AID 2521;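 active means inhibition above about 40% at 20 µM, limit read from the data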;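 further: cells challenged with 10 nM apelin-13 agonist together with compound; plate controls were apelin-13 plus DMSO wells for no effect and DMSO wells lacking apelin-13 for full effect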
# CXCR6 inh = CXCR6 (human) receptor inhibition | inhibition, % at 20 µM | CHO-K1 PathHunter CXCR6 beta-arrestin, luminescence | 360,000 compounds, 0.36% hits | O00574; in the data active means inhibition above about 34%, passing the limit was not always enough;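 further: antagonist mode with CXCL16 agonist at 10 nM final; 0% = 10 nM CXCL16 with DMSO and 100% = unstimulated wells without agonist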
# EBI2 conf = confirmation of human EBI2 receptor antagonists; shares compounds with EBI2 block; EBI2 beta-arrestin luminescence, 7a,25-OHC antagonism; inhibition, % at 5 µM; 2,400 compounds, 29% hits; AID 651997;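 active means inhibition of at least 50%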
# EBI2 agonist = counter-screen for EBI2 antagonists: EBI2 agonist activity. shares compounds with EBI2 block. 2,400 tested, under 10 active. EBI2-expressing cells, agonist mode, luminescence, 60 min; 0% vehicle, 100% 7α,25-dihydroxycholesterol control. activation, % at 5 µM;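 active means activation of at least 50%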
# bGal counter = counter-screen for EBI2 antagonists: E. coli beta-galactosidase inhibition; purified beta-galactosidase, luminescent Galacton Star, 15 min; shares compounds with EBI2 block; 2,400 compounds, 1% hits; AID 652176; inhibition, % at 5 µM;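 active means replicate-average signal at least 3 plate SD below neutral wells, shown as high inhibition, flagging enzyme-inhibiting false positives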;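 further: 0% = DMSO wells with enzyme and 100% = wells lacking enzyme; higher means stronger loss of beta-gal luminescence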
# Numbers without * were called inactive; nt = no result shown. Shown are actives, neighbours in structure and some others; about 2.1% of the full set was active somewhere.
SMILES,CCR6 antagonist,EBI2 block,HTR2A ag,APJ agonist,APJ antagonist,CXCR6 inh,EBI2 conf,EBI2 agonist,bGal counter
O=C(OCC(=O)N1CCCc2ccccc21)c1cnc(Cl)c(Cl)c1,21,43*,-1,2,-15,10,39,0,5
CC1CCCCN1C(=S)Nc1ccc(OC(F)F)cc1 (configuration not stated),-3,50*,-1,-1,-9,14,1,-1,-14
CCOc1ccc(C(=O)N2CCCN(C(=O)c3ccc(OCC)cc3)CC2)cc1,8,45*,3,-4,9,-8,39,4,1
COc1cc(OC)c(NC(=O)c2ccco2)cc1Cl,7,0,3,1,4,3,nt,nt,nt
O=C(COc1ccc(Cl)cc1)N1CCN(Cc2ccc3c(c2)OCO3)CC1,-1,87*,4,-2,4,-4,61*,-1,-14
COc1ccc(Nc2cc(C)nc3ccccc23)cc1,-1,-6,0,-2,0,-1,nt,nt,nt
COC(=O)c1ccc2nc(C3CCCCC3)c(Cc3ccccc3)n2c1,nt,51*,2,nt,nt,2,65*,-1,-17
CC(=O)c1cccc(CN2CCCCC2C(=O)Nc2ccc(Oc3ccccc3)nc2)c1 (configuration not stated),15,71*,1,8,3,-15,49,1,8
O=c1[nH]c(CN2CCN(C/C=C/c3ccccc3)CC2)nc2ccccc12,13,21,-9,3,10,-1,nt,nt,nt
NNC(=O)c1oc2nc(-c3cccs3)cc(-c3ccco3)c2c1N,nt,13,-3,-2,10,8,nt,nt,nt
COC(=O)c1ccncc1C(=O)Nc1ccc(Oc2ncc(C(F)(F)F)cc2Cl)cc1,-12,-11,-3,0,9,-3,nt,nt,nt
Cc1c[n+]([O-])cc(C)c1Oc1ccccc1,4,1,4,-2,5,6,nt,nt,nt
Cc1cccc(C)c1-n1nnnc1C(c1ccnc2ccccc12)N1CCN(C(=O)OCc2ccccc2)CC1 (configuration not stated),nt,41*,3,nt,nt,11,36,-1,-14
COc1cc(-c2nc(-c3ccccc3)c(-c3cccs3)[nH]2)cc(OC)c1O,-2,17,-1,2,-5,4,nt,nt,nt
COc1ccccc1N1CCN(C(=O)COc2ccc(Cl)cc2Br)CC1,-19,32,-2,-2,-4,-3,nt,nt,nt
CCOCCCN(CCC#N)S(=O)(=O)c1ccc(S(=O)(=O)N2CCCC2)cc1,4,5,3,-1,-3,-2,nt,nt,nt
CN1CCN(c2ccc(NC(=O)COc3ccccc3)cc2Cl)CC1,2,1,-6,5,-21,-5,nt,nt,nt
CC(OC(=O)C12CCC(=O)N1c1ccccc1S2)C(=O)Nc1cccc(Cl)c1 (configuration not stated),-9,5,-9,-2,11,7,nt,nt,nt
CC(=O)NC(=S)Nc1ccc(NC(=S)NC(=O)c2cccs2)cc1,34,-5,10,-11,18,23,nt,nt,nt
O=[N+]([O-])c1cccc(/C=N/n2c(COc3ccccc3)n[nH]c2=S)c1,22,17,-3,-3,11,2,nt,nt,nt
CCOc1cc(CNc2ccccc2)cc(Br)c1OCc1ccc(F)cc1,17,49*,0,-1,-7,11,14,0,3
COc1ccc(NC(=O)CCSc2ccc(C)cc2)cc1,0,-15,0,2,14,-1,nt,nt,nt
CCOc1ccc(S(=O)(=O)c2c(C(=O)c3ccccc3)cnc3cc4c(cc23)OCCO4)cc1,14,52*,-6,-1,4,1,25,-1,-11
Cc1ccc(-c2csc(NC(=S)NC(=O)c3cc4ccccc4o3)n2)cc1,19,-10,4,-4,23,17,nt,nt,nt
COc1ccc2c(c1)oc1c(SCc3nc4ccccc4[nH]3)nc(C)nc12,8,78*,-6,-1,-6,9,51*,0,-5
SMILES,CCR6 antagonist,EBI2 block,HTR2A ag,APJ agonist,APJ antagonist,CXCR6 inh,EBI2 conf,EBI2 agonist,bGal counter
CCCCn1c2ccc(C)cc2c2nnc(SCCN3CCCCC3)nc21,13,69*,-15,-2,-3,1,28,0,2
O=C(CN1CCN(S(=O)(=O)c2ccccc2)CC1)Nc1ccc(Cl)c(Cl)c1,22,61*,-3,1,2,-17,45,1,-2
CCN1CCN(c2ccc(S(=O)(=O)N3CCCCC3)cc2NC(=O)CCNC(C)=O)CC1,8,-8,6,nt,nt,-20,nt,nt,nt
COC(=O)c1ccc(OCC(O)CN2CCN(C(=O)c3ccco3)CC2)cc1 (configuration not stated),-1,-3,3,2,-9,-12,nt,nt,nt
COc1cc2nc(CN3CCC(Cc4ccccc4)CC3)[nH]c(=O)c2cc1OC,14,46*,3,-5,-7,4,24,1,0
CSCc1ccc(C(=O)NCc2ccc(C)cc2)cc1,11,64*,-4,-3,-3,6,36,0,-12
Cc1ccc(N(CC(=O)NCCSc2nc3ccccc3s2)S(=O)(=O)c2ccccc2)c(C)c1,9,46*,-7,-2,-2,7,14,0,2
Cc1cc(C)n(CCNC(=O)C2CCC(=O)N(CCc3cccc(F)c3)C2)n1 (configuration not stated),-2,-10,7,-4,-3,-8,nt,nt,nt
COc1ccc(C(=O)NC(=S)Nc2ccc(N3CCN(C(C)=O)CC3)cc2)cc1[N+](=O)[O-],44,6,1,-3,13,30,nt,nt,nt
CC(C)C(NS(=O)(=O)c1cc(C(=O)O)ccc1Cl)C(=O)O (configuration not stated),-2,2,1,-3,0,-6,nt,nt,nt
Cc1ccc(OCC(=O)N2CCN(C(=O)CCC3CCCC3)CC2)cc1,8,81*,-1,-6,7,4,61*,-1,-7

# Screening results (PubChem)
